Measured values gathered from unrelated publications.
ADRA2A: Alpha-2A adrenergic receptor (ADRA2A, Homo sapiens, UniProt P08913)
OPRD1: Delta-type opioid receptor (OPRD1, Homo sapiens, UniProt P41143)
CA2: Carbonic anhydrase 2 (CA2, Homo sapiens, UniProt P00918)
Sigmar1: Sigma non-opioid intracellular receptor 1 (Sigmar1, Rattus norvegicus, UniProt Q9R0C9)
CA1: Carbonic anhydrase 1 (CA1, Homo sapiens, UniProt P00915)
SNCA fibril: Alpha-synuclein, fibril (SNCA, Homo sapiens, UniProt P37840)
HTR3A: 5-hydroxytryptamine receptor 3A (HTR3A, Homo sapiens, UniProt P46098)
Pam: Peptidylglycine alpha-amidating monooxygenase (Pam, Rattus norvegicus, UniProt P14925)

Structure (SMILES) | target | effect on | action | method | pH | notes | Ki [µM]
Nc1ccnc2ccccc12 | ADRA2A | ligand displacement | – | radioligand | – | cell membranes | 5.6
CCCCOC(=O)[C@@]12C[C@@H]1[C@@H](n1cnc3c(NC)nc(C#Cc4ccc(Cl)s4)nc31)[C@H](O)[C@@H]2O | OPRD1 | ligand displacement | – | radioligand | – | – | > 10
NS(=O)(=O)c1ccc(-n2nccc2-c2ccc(N3CCCCC3)cc2)cc1 | CA2 | enzyme activity | inhibitor | stopped-flow | – | – | 0.689
O=C(c1ccc(CNCCCN2CCN(C3CCCCC3)CC2)cc1)c1ccc([N+](=O)[O-])cc1 | Sigmar1 | ligand displacement | – | radioligand | – | cell membranes | 1.32
CCN(CC)Cc1cc(Nc2ccnc3cc(Cl)ccc23)ccc1O | NAD(P)H dehydrogenase [quinone] 1 (NQO1, Homo sapiens, UniProt P15559) | enzyme activity | inhibitor | absorbance | – | – | > 100
NS(=O)(=O)c1nnc(NC(=O)CC2CC2)s1 | CA1 | enzyme activity | inhibitor | – | – | – | 0.372
CCNc1nc(C#Cc2ccccc2)nc2c1ncn2[C@H]1[C@H](O)[C@H](O)[C@@H]2C[C@@H]21 | OPRD1 | ligand displacement | – | radioligand | – | – | > 10
CC1CCC(C(=O)Nc2nnc(S(N)(=O)=O)s2)CC1 (stereo not drawn) | CA2 | enzyme activity | inhibitor | – | – | – | 0.026
Oc1cccc(Nc2nc(-c3ccc(F)cc3F)cs2)c1 | Cholecystokinin receptor type A (CCKAR, Homo sapiens, UniProt P32238) | cell-free assay | – | – | – | – | 3.6
COc1ccc(C(=O)Nc2ccc(N3CCC4(CC3)CCN(c3ccccn3)CC4)cc2)cc1 | SNCA fibril | ligand displacement | – | radioligand | – | – | > 1
O=C1c2ccccc2CCN1CCCCN1CCN(c2cccc(Cl)c2Cl)CC1 | HTR3A | ligand displacement | – | radioligand | – | – | 0.099
CNC(=O)[C@@]12C[C@@H]1[C@@H](n1cnc3c(NC)nc(C#Cc4ccccc4)nc31)[C@H](O)[C@@H]2O | OPRD1 | ligand displacement | – | radioligand | – | – | > 10
CC[Si](C#Cc1ccc2c(c1)C=C([N+](=O)[O-])C(C(F)(F)F)O2)(CC)CC (stereo not drawn) | ADRA2A | cell-free assay | – | radioligand | – | – | 1.6
O[C@@H]1[C@H](O)[C@@H]2C[C@@H]2[C@H]1n1cnc2c(NCc3cccc(Cl)c3)nc(C#Cc3ccc(F)c(F)c3)nc21 | OPRD1 | ligand displacement | – | radioligand | – | – | > 10
C#CCN(CCCN1CCN(C2CCCCC2)CC1)CC(=O)Nc1ccc(C(=O)c2ccccc2)cc1 | Sigmar1 | ligand displacement | – | radioligand | – | cell membranes | 0.0169
NS(=O)(=O)c1nnc(NC(=O)C2CCCC2)s1 | CA1 | enzyme activity | inhibitor | – | – | – | 0.0765
O[C@@H]1[C@H](O)[C@@H]2C[C@@H]2[C@H]1n1cnc2c(NCCc3ccccc3)nc(C#Cc3ccccc3Cl)nc21 | OPRD1 | ligand displacement | – | radioligand | – | – | > 10
O=C(c1ccccc1)c1ccc(CNCCCN2C(=O)c3ccccc3C2=O)cc1 | Sigmar1 | ligand displacement | – | radioligand | – | cell membranes | 0.311

Structure (SMILES) | target | effect on | action | method | pH | notes | Ki [µM]
O=C(O)C=Cc1ccc([N+](=O)[O-])cc1 | Pam | enzyme activity | inhibitor | – | pH 6 | – | 600
NS(=O)(=O)c1ccc(C(F)(F)F)cc1 | CA2 | enzyme activity | inhibitor | absorbance | – | – | ~0.23
CNC(=O)[C@@]12C[C@@H]1[C@@H](n1cnc3c(NCc4cccc(Cl)c4)nc(Cl)nc31)[C@H](O)[C@@H]2O | OPRD1 | ligand displacement | – | radioligand | – | – | > 10
NS(=O)(=O)c1nnc(NC(=O)CC2CCCC2)s1 | CA2 | enzyme activity | inhibitor | – | – | – | 0.0194
O=C(CN(CCCCI)CCCN1CCN(C2CCCCC2)CC1)Nc1ccc(C(=O)c2ccccc2)cc1 | Sigmar1 | ligand displacement | – | radioligand | – | cell membranes | 0.172
Cc1nc2cc(OCCCCN3CCN(c4cccc(Cl)c4Cl)CC3)ccc2s1 | HTR3A | cell-free assay | – | radioligand | – | – | 0.13
CN(C)c1cccc2c(S(=O)(=O)Nc3ccc(C=CC(=O)O)cc3)cccc12 | Pam | enzyme activity | inhibitor | – | – | – | 10
CN1CCN(c2ccc(-c3ccnn3-c3ccc(S(N)(=O)=O)cc3)cc2)CC1 | CA2 | enzyme activity | inhibitor | stopped-flow | – | – | 0.587
NS(=O)(=O)c1nnc(NC(=O)CC2CCC2)s1 | CA1 | enzyme activity | inhibitor | – | – | – | 0.0778
CCCCN1CCC(COC(=O)c2ccc(N)c(OCF)c2)CC1 | OPRD1 | cell-free assay | – | radioligand | – | – | > 10
C#CCN(CCCN1CCN(C2CCCCC2)CC1)c1ccc(C(=O)c2ccccc2)cc1 | Sigmar1 | ligand displacement | – | radioligand | – | cell membranes | 0.652
COc1ccc(C(=O)Nc2ccc(N3CCN(c4ccccn4)CC3)cn2)cc1 | SNCA fibril | ligand displacement | – | radioligand | – | – | 0.0049
CN(C)c1ccc(C=CC(=O)O)cc1 | Pam | enzyme activity | inhibitor | – | pH 6 | – | 3000
NS(=O)(=O)c1nnc(NC(=O)C2CC2)s1 | CA2 | enzyme activity | inhibitor | – | – | – | 0.0246
CNC(=O)[C@@]12C[C@@H]1[C@@H](n1cnc3c(NCc4cccc(Cl)c4)nc(C#Cc4ccccc4)nc31)[C@H](O)[C@@H]2O | OPRD1 | ligand displacement | – | radioligand | – | – | > 10
COc1cc2c(cc1OC)CN(CCCNC(=O)c1ccc(C(=O)c3ccc([N+](=O)[O-])cc3)cc1)CC2 | Sigmar1 | ligand displacement | – | radioligand | – | cell membranes | > 10
NS(=O)(=O)c1ccc(-n2nccc2-c2ccc(N3CCOCC3)cc2)cc1 | CA2 | enzyme activity | inhibitor | stopped-flow | – | – | 0.624
CNC(=O)[C@H]1O[C@@H](n2cnc3c(NC)nc(C#Cc4ccc(Cl)s4)nc32)[C@H](O)[C@@H]1O | OPRD1 | ligand displacement | – | radioligand | – | – | > 10
